The source of these data is ChEMBL document CHEMBL1138738, “Synthesis, in vitro pharmacology, structure-activity relationships, and pharmacokinetics of 3-alkoxy-2-amino-6-fluorobicyclo[3.1.0]hexane-2,6-dicarboxylic acid derivatives as potent and selective group II metabotropic glutamate receptor antagonists” (J Med Chem, 2004).

In series [1] the target is T1, Metabotropic glutamate receptor 2 (Rattus norvegicus, UniProt P31421). The experiment in a line: Binding affinity towards metabotropic glutamate receptor 2 of rat expressed in CHO cells was determined by using [3H]MGS-0008. In kind it is cell-based.
T1 sequence (P31421 whole entry): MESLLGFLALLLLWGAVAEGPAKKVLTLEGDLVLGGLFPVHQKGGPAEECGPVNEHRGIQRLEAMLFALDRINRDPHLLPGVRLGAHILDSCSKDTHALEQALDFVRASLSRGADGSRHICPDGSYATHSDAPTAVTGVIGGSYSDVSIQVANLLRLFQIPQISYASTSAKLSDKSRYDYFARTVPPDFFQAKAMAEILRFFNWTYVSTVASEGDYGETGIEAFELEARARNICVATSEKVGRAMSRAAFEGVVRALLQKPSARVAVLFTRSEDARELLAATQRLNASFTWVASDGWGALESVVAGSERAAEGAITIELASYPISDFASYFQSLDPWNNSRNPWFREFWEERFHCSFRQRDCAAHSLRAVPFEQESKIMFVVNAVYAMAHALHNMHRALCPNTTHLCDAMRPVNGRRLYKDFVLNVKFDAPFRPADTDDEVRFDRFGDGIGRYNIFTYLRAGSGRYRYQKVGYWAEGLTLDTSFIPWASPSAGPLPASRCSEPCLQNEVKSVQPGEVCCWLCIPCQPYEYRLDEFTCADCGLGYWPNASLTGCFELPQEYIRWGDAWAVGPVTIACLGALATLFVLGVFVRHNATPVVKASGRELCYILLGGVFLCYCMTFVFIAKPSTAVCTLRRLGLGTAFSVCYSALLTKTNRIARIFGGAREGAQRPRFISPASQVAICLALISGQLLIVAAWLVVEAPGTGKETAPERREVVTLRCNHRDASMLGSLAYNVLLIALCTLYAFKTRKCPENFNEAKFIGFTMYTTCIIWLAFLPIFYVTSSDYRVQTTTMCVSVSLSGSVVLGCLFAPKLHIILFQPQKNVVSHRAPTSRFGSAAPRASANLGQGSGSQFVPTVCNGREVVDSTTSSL
Series [2] concerns the target Metabotropic glutamate receptor 3 (Rattus norvegicus, UniProt P31422). The series can be described thus: Binding affinity towards metabotropic glutamate receptor 3 of rat expressed in CHO cells was determined by using [3H]MGS-0008. Type of series: cell-based.
Series [3] can be described thus: Half-life in rat upon oral dose of 30 mg/kg. Type of series: ADME, organism-based. Set-up: dose 30 mg/kg, route oral. The following applies: in vivo. In outline:
(§1)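 Fasted rats were dosed orally at 3, 10 or 30 mg/kg. Plasma concentration-time profiles were measured by LC/ESI-MS/MS. Cmax, Tmax, elimination half-life and AUCinf were derived per dose group and reported as mean ± deviation.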

For series [4], the target named is T1, Metabotropic glutamate receptor 2. The series can be described thus: Concentration required to inhibit metabotropic glutamate receptor 2 activity of rat expressed in CHO cells. Type of series: cell-based.
Series [5] is described as follows: Concentration of compound in brain of rat after 1 hr of oral dose 10 mg/kg. In kind it is ADME, organism-based. Set-up: dose 10 mg/kg, route oral. In outline: (§2)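 Rats given a single peroral dose of 10 mg/kg. Plasma and cerebrum were sampled at 1, 3, 6 and 24 h. Concentrations were measured by LC/ESI-MS/MS using an internal standard. Detection limits were 1 ng/mL in plasma and 1.5 ng/g in brain. Tmax, Cmax, terminal half-life (lambda z) and predicted AUCinf were derived from the mean time-course levels.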

The nature of series [6]: Concentration of compound in brain of rat after 3h of oral dose 10 mg/kg. In kind it is ADME, organism-based. Set-up: dose 10 mg/kg, route oral. In outline:
as §2

Series [7] is described as follows: Concentration of compound in brain of rat after 6 hr of oral dose 10 mg/kg. Type of series: ADME, organism-based. Set-up: dose 10 mg/kg, route oral. In outline:
as §2

Series [8] in a line: Peak plasma concentration in rats upon oral dose of 3 mg/kg. Type of series: ADME, organism-based. Set-up: dose 3 mg/kg, route oral. To be noted: rat. The gist of the method: as §1
The nature of series [9]: Peak plasma concentration in rats upon oral dose of 10 mg/kg. Set-up: dose 10 mg/kg, route oral. Type of series: ADME, organism-based. The following applies: rat. The gist of the method:
as §1

Series [10] in a line: Peak plasma concentration in rats upon oral dose of 30 mg/kg. Type of series: ADME, organism-based. Set-up: dose 30 mg/kg, route oral. To be noted: rat. In outline: as §1
Series [11] in a line: Peak plasma concentration in rat brain upon oral dose of 10 mg/kg. Set-up: dose 10 mg/kg, route oral. Type of series: ADME, organism-based. The gist of the method: as §2
Series [12] can be described thus: Peak plasma concentration in rat plasma upon oral dose of 10 mg/kg. Type of series: ADME, organism-based. Set-up: dose 10 mg/kg, route oral. In outline:
as §2

A short description of series [13]: Half-life in rat brain upon oral dose of 10 mg/kg. Set-up: dose 10 mg/kg, route oral. Type of series: ADME, organism-based. The gist of the method:
as §2

Series [14] is described as follows: Half-life in rat plasma upon oral dose of 10 mg/kg. Set-up: dose 10 mg/kg, route oral. Type of series: ADME, organism-based. In outline:
as §2

Series [15] can be described thus: Concentration of compound in brain of rat after 24 hr of oral dose 10 mg/kg. Type of series: ADME, organism-based. Set-up: dose 10 mg/kg, route oral. The gist of the method: as §2
Series [16] is described as follows: Concentration of compound in plasma of rat after 1 hr of oral dose 10 mg/kg. Type of series: ADME, organism-based. Set-up: dose 10 mg/kg, route oral. In outline:
as §2

Series [17] can be described thus: Concentration of compound in plasma of rat after 3h of oral dose 10 mg/kg. In kind it is ADME, organism-based. Set-up: dose 10 mg/kg, route oral. In outline: as §2
Series [18] is described as follows: Concentration of compound in plasma of rat after 6 hr of oral dose 10 mg/kg. Type of series: ADME, organism-based. Set-up: dose 10 mg/kg, route oral. In outline:
as §2

Series [19] can be described thus: Concentration of compound in plasma of rat after 24 hr of oral dose 10 mg/kg. Type of series: ADME, organism-based. Set-up: dose 10 mg/kg, route oral. In outline:
as §2

Series [20] is described as follows: Maximum time required to achieve peak plasma concentration upon oral dose of 3 mg/kg to rats. The following applies: rat. Type of series: ADME, organism-based. Set-up: dose 3 mg/kg, route oral. The gist of the method: as §1
The nature of series [21]: Maximum time required to achieve peak plasma concentration upon oral dose of 10 mg/kg to rats. In kind it is ADME, organism-based. Set-up: dose 10 mg/kg, route oral. The following applies: rat. In outline: as §1
The nature of series [22]: Maximum time required to achieve peak plasma concentration upon oral dose of 30 mg/kg to rats. In kind it is ADME, organism-based. Set-up: dose 30 mg/kg, route oral. The following applies: rat. The gist of the method: as §1
Series [23] can be described thus: Maximum time required to achieve peak plasma concentration in rat brain upon oral dose of 10 mg/kg. In kind it is ADME, organism-based. Set-up: dose 10 mg/kg, route oral. The gist of the method: as §2
Series [24] in a line: Maximum time required to achieve peak plasma concentration in rat plasma upon oral dose of 10 mg/kg. Type of series: ADME, organism-based. Set-up: dose 10 mg/kg, route oral. In outline: as §2
The nature of series [25]: Half-life in rat upon oral dose of 3 mg/kg. In kind it is ADME, organism-based. Set-up: dose 3 mg/kg, route oral. The following applies: in vivo. The gist of the method:
as §1

The nature of series [26]: Half-life in rat upon oral dose of 10 mg/kg. Type of series: ADME, organism-based. The following applies: in vivo. Set-up: dose 10 mg/kg, route oral. The gist of the method:
as §1

The target in series [27] is T1, Metabotropic glutamate receptor 2. The experiment in a line: Effective concentration for agonistic activity towards metabotropic glutamate receptor 2 of rat expressed in CHO cells. In kind it is functional, cell-based.

pEC50, pIC50, pKi: −log10 of the molar value.

Chain of Metabotropic glutamate receptor 3 (P31422 whole entry): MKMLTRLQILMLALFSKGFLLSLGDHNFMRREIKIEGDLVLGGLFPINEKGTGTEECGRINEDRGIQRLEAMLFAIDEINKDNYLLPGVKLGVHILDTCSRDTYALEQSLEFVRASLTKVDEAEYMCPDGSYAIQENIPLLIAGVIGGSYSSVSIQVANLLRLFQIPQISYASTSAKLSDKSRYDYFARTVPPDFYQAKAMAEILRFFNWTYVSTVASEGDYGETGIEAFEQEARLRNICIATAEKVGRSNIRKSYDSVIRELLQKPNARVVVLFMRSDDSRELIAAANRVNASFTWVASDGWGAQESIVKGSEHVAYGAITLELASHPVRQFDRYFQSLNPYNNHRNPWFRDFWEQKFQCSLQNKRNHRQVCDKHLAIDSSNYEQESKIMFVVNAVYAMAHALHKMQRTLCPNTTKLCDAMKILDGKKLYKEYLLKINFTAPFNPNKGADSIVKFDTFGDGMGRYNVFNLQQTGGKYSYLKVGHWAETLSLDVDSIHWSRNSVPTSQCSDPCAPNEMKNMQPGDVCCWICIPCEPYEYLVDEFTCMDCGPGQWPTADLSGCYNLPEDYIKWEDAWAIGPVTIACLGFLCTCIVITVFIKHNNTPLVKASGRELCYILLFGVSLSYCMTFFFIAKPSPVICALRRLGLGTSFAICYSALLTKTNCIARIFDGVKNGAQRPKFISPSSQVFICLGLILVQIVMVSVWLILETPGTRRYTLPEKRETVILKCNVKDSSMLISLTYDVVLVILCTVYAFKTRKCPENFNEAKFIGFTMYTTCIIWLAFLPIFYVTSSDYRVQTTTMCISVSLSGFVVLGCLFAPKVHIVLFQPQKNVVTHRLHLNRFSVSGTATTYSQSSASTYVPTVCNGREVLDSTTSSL

What is called pKi is −log10 of the Ki, conventionally taken in molar units. The low end stands for a high Ki, the high end for a low Ki. In series [1], `CCC[C@H](O[C@@H]1C[C@@H]2[C@H]([C@]1(N)C(=O)O)[C@@]2(F)C(=O)O)c1ccc(Cl)c(Cl)c1` gave a pKi of 8.52.

Consider `C[C@H](O[C@@H]1C[C@@H]2[C@H]([C@]1(N)C(=O)O)[C@@]2(F)C(=O)O)c1ccc(Cl)c(Cl)c1`, for which the pKi in series [1] is 8.24. Compared with the last compound, the pKi is 0.28 log units lower.

Regarding `CO[C@@H]1C[C@@H]2[C@H]([C@]1(N)C(=O)O)[C@@]2(F)C(=O)O`, the pKi in series [1] was 7.41; in series [2], 7.06.

Turning to `N[C@]1(C(=O)O)[C@H]2[C@@H](C[C@H]1OCc1cccc(-c3ccccc3)c1)[C@]2(F)C(=O)O`, the pKi in series [1] was 8.03.

As to `CC[C@@H](O[C@@H]1C[C@@H]2[C@H]([C@]1(N)C(=O)O)[C@@]2(F)C(=O)O)c1ccc(Cl)c(Cl)c1`, the negative-log Ki (pKi) in series [1] was 8.79. Compared with the last compound, the pKi is 0.76 log units higher.

Broadly, the half-life is the time in which the quantity being followed falls by half. Usually pIC50 stands for the IC50 on a negative log10 scale, so that one unit is a factor of ten. A lower pIC50 goes with a large IC50. The Cmax is the peak of the concentration-time curve. In general, Tmax refers to the time from dosing to the highest level. For the compound `N[C@]1(C(=O)O)[C@H]2[C@@H](C[C@H]1OCc1ccc3ccccc3c1)[C@]2(F)C(=O)O`, the half-life in series [3] is 2.93 h; in [13] it was 7.1 h; in series [14], 2.9 h; in series [25] it was 3.66 h; in series [26], 2.74 h. This compound also gave a pIC50 in series [4] of 7.64. In addition, the concentration at 1 h in [5] is 1.42 ng/mL; in series [16] it was 121 ng/mL. Besides, the concentration at 3 h in [6] worked out at 3.64 ng/mL; in series [17], 252 ng/mL. The results for the concentration at 6 h in series [7] and in series [18] were 8.72 ng/mL and 210 ng/mL, respectively. In addition, the Cmax in [8] worked out at 65.9 ng/mL; in series [9], 374 ng/mL; in series [10], 965 ng/mL; in [11] it was 8.72 ng/mL; in series [12], 252 ng/mL. In addition, the results for the concentration at 24 h in series [15] and in series [19] were 0.25 ng/mL and 2.2 ng/mL, respectively. This compound also had a pKi in series [2] of 8.27. Moreover, the Tmax in series [20] was found to be 4 h; in [21], 2.7 h; in series [22], 2.7 h; in series [23], 6 h; in series [24], 3 h.

The compound `CC[C@H](O[C@@H]1C[C@@H]2[C@H]([C@]1(N)C(=O)O)[C@@]2(F)C(=O)O)c1ccc(Cl)c(Cl)c1` had a negative logarithm of the Ki (pKi) in series [1] of 8.51.

In turn, `N[C@]1(C(=O)O)[C@@H](OCc2ccc(Cl)c(Cl)c2)C[C@H]2[C@@H]1[C@]2(F)C(=O)O` showed a pKi in [1] of less than 5.00.

As usually defined, the pEC50 is the EC50 on a negative log10 scale, so that one unit is a factor of ten. Low readings indicate a large EC50, high ones a small EC50. Turning to `N[C@@]1(C(=O)O)[C@H](O)C[C@@H]2[C@H]1[C@@]2(F)C(=O)O`, the pEC50 in [27] is less than 4.00. Also, the pKi in series [1] is 7.48; in series [2] it was 7.17.

`N[C@]1(C(=O)O)[C@H]2[C@@H](C[C@H]1OCc1cccc(Cl)c1Cl)[C@]2(F)C(=O)O` gave a pKi in series [1] of 8.36.

`N[C@]1(C(=O)O)[C@H]2[C@@H](C[C@H]1OCc1ccccc1)[C@]2(F)C(=O)O` gave a pIC50 in [4] of 6.88. Further, the pKi in series [1] is 8.15; in [2], 7.80.

For `N[C@]1(C(=O)O)[C@H]2[C@@H](C[C@H]1OCc1ccc(F)c(F)c1)[C@]2(F)C(=O)O`, the half-life in series [3] is 3.62 h; in series [13], 19.5 h; in [14], 2.8 h; in [25] it was 3.47 h; in series [26], 1.78 h. In series [27], this compound showed a pEC50 of less than 4.00. The same compound gave a pIC50 in series [4] of 7.39. Moreover, the concentration at 1 h in series [5] is 3.06 ng/mL; in series [16] it was 213 ng/mL. The values for the concentration at 3 h in series [6] and in series [17] were 3.11 ng/mL and 179 ng/mL, respectively. For the same compound, the figures for the concentration at 6 h in series [7] and in series [18] were 2.4 ng/mL and 41.1 ng/mL, respectively. Besides, the Cmax amounted to 82.3 ng/mL in series [8]; 297 ng/mL in series [9]; 635 ng/mL in series [10]; 3.11 ng/mL in series [11]; 213 ng/mL in series [12]. Besides, the concentration at 24 h was found to be 1.39 ng/mL in series [15] and 0.8 ng/mL in series [19]. The figures for the pKi in series [1] and in series [2] were 8.64 and 8.52, respectively. In addition, the Tmax is 1.3 h in series [20]; 1.7 h in [21]; 1.2 h in series [22]; 3 h in series [23]; 1 h in [24].

Turning to `N[C@]1(C(=O)O)[C@H]2[C@@H](C[C@H]1OCc1c(Cl)cccc1Cl)[C@]2(F)C(=O)O`, the pKi in [1] was 8.37.

`N[C@]1(C(=O)O)[C@H]2[C@@H](C[C@H]1OCc1cccc(Cl)c1)[C@]2(F)C(=O)O` showed a pKi in series [1] of 8.48.
